# Tests used:
# Streptococcus pneumoniae [1] = assay: Antimicrobial activity against Streptococcus pneumoniae 8 expressing inducible ermB after 20 hrs by agar dilution method; format: functional
# In short: (§1)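 Streptococci, H. influenzae and M. catarrhalis were precultured on blood agar plates. Suspensions of about 10⁶ CFU/ml were inoculated onto sensitivity disk agar supplemented with 5% horse blood and incubated at 37 °C for 20 h. MIC was read as the lowest drug concentration with no visible growth.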
# Streptococcus pyogenes [2] = assay: Antimicrobial activity against Streptococcus pyogenes 3 expressing mefA after 20 hrs by agar dilution method; format: functional; in short: as §1
# Staphylococcus aureus [3] = assay: Antimicrobial activity against drug-susceptible Staphylococcus aureus 209P JC-1 after 20 hrs by agar dilution method; format: functional
# In short: (§2)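 Agar dilution MIC. S. aureus seed culture was grown in sensitivity test broth. Cell suspension (about 10⁶ CFU/ml) was inoculated onto sensitivity disk agar with 5% horse blood and incubated at 37 °C for 20 h. MIC was the lowest drug concentration that prevented visible growth.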
# Staphylococcus aureus [4] = assay: Antimicrobial activity against Staphylococcus aureus 5 expressing inducible ermB after 20 hrs by agar dilution method; format: functional; in short: as §2
# Haemophilus influenzae [5] = assay: Antimicrobial activity against drug-susceptible Haemophilus influenzae 4 after 20 hrs by agar dilution method; format: functional; in short: as §1
# Haemophilus influenzae [6] = assay: Antimicrobial activity against drug-susceptible Haemophilus influenzae 3 after 20 hrs by agar dilution method; format: functional; in short: as §1
# Staphylococcus aureus [7] = assay: Antimicrobial activity against drug-susceptible Staphylococcus aureus 3 after 20 hrs by agar dilution method; format: functional; in short: as §2
# Streptococcus pneumoniae [8] = assay: Antimicrobial activity against drug-susceptible Streptococcus pneumoniae 3 after 20 hrs by agar dilution method; format: functional; in short: as §1
# Haemophilus influenzae [9] = assay: Antimicrobial activity against drug-susceptible Haemophilus influenzae 1 after 20 hrs by agar dilution method; format: functional; in short: as §1
# Streptococcus pneumoniae [10] = assay: Antimicrobial activity against Streptococcus pneumoniae 9 expressing mefA after 20 hrs by agar dilution method; format: functional; in short: as §1
# Streptococcus pneumoniae [11] = assay: Antimicrobial activity against drug-susceptible Streptococcus pneumoniae DP1 Type1 after 20 hrs by agar dilution method; format: functional; in short: as §1
# Streptococcus pneumoniae [12] = assay: Antimicrobial activity against Streptococcus pneumoniae 10 expressing mefA after 20 hrs by agar dilution method; format: functional; in short: as §1
# Staphylococcus aureus [13] = assay: Antimicrobial activity against Staphylococcus aureus 6 expressing inducible ermC after 20 hrs by agar dilution method
# Haemophilus influenzae [14] = assay: Antimicrobial activity against drug-susceptible Haemophilus influenzae 2 after 20 hrs by agar dilution method; format: functional; in short: as §1
# Moraxella catarrhalis [15] = assay: Antimicrobial activity against drug-susceptible Moraxella catarrhalis 2 after 20 hrs by agar dilution method; format: functional; in short: as §1
# Streptococcus pyogenes [16] = assay: Antimicrobial activity against drug-susceptible Streptococcus pyogenes 1 after 20 hrs by agar dilution method; format: functional; in short: as §1
# Moraxella catarrhalis [17] = assay: Antimicrobial activity against drug-susceptible Moraxella catarrhalis 1 after 20 hrs by agar dilution method; format: functional; in short: as §1
# Streptococcus pneumoniae [18] = assay: Antimicrobial activity against Streptococcus pneumoniae 7 expressing inducible ermB after 20 hrs by agar dilution method; format: functional; in short: as §1
# Staphylococcus aureus [19] = assay: Antimicrobial activity against drug-susceptible Staphylococcus aureus 2 after 20 hrs by agar dilution method; format: functional; in short: as §2
# Streptococcus pneumoniae [20] = assay: Antimicrobial activity against drug-susceptible Streptococcus pneumoniae 2 after 20 hrs by agar dilution method; format: functional; in short: as §1
# Streptococcus pneumoniae [21] = assay: Antimicrobial activity against Streptococcus pneumoniae 6 constitutively expressing ermB after 20 hrs by agar dilution method; format: functional; details: Streptococcus pneumoniae, 20 h; read-out: MIC; in short: as §1
# Streptococcus pyogenes [22] = assay: Antimicrobial activity against Streptococcus pyogenes 2 constitutively expressing ermB after 20 hrs by agar dilution method; format: functional; in short: as §1
# Streptococcus pneumoniae [23] = assay: Antimicrobial activity against Streptococcus pneumoniae 4 constitutively expressing ermB after 20 hrs by agar dilution method; format: functional; details: Streptococcus pneumoniae, 20 h; read-out: MIC; in short: as §1
# Staphylococcus aureus [24] = assay: Antimicrobial activity against Staphylococcus aureus 4 constitutively expressing ermA after 20 hrs by agar dilution method; format: functional; in short: as §2
# Streptococcus pneumoniae [25] = assay: Antimicrobial activity against Streptococcus pneumoniae 5 constitutively expressing ermB/mefA after 20 hrs by agar dilution method; format: functional; details: Streptococcus pneumoniae, 20 h; read-out: MIC; in short: as §1
# [26] = Haemophilus influenzae, 20 h, read-out: MIC
SMILES,MIC (Streptococcus pneumoniae [1]),MIC (Streptococcus pyogenes [2]),MIC (Staphylococcus aureus [3]),MIC (Staphylococcus aureus [4]),MIC (Haemophilus influenzae [5]),MIC (Haemophilus influenzae [6]),MIC (Staphylococcus aureus [7]),MIC (Streptococcus pneumoniae [8]),MIC (Haemophilus influenzae [9]),MIC (Streptococcus pneumoniae [10]),MIC (Streptococcus pneumoniae [11]),MIC (Streptococcus pneumoniae [12]),MIC (Staphylococcus aureus [13]),MIC (Haemophilus influenzae [14]; [26]),MIC (Moraxella catarrhalis [15]),MIC (Streptococcus pyogenes [16]),MIC (Moraxella catarrhalis [17]),MIC (Streptococcus pneumoniae [18]),MIC (Staphylococcus aureus [19]),MIC (Streptococcus pneumoniae [20]),other results
CCOC(=O)[C@H]1[C@H](C)O[C@@H](O[C@H]2[C@H](N(C)C)[C@@H](O)[C@H](O[C@H]3[C@@H](CC=O)C[C@@H](C)[C@@H](O)CN(C)CC(CCCc4ccnc5ccccc45)CCOC(=O)C[C@@H](OC(=O)CC)[C@@H]3OC)O[C@@H]2C)C[C@@]1(C)O (stereo in doubt; form 2),16 µg/mL,0.25 µg/mL,0.25 µg/mL,0.25 µg/mL,8 µg/mL,8 µg/mL,0.25 µg/mL,0.03 µg/mL,16 µg/mL,0.06 µg/mL,0.015 µg/mL,0.06 µg/mL,0.5 µg/mL,2 µg/mL,1 µg/mL,0.06 µg/mL,1 µg/mL,16 µg/mL,0.5 µg/mL,0.06 µg/mL,
CCOC(=O)[C@H]1[C@H](C)O[C@@H](O[C@H]2[C@H](N(C)C)[C@@H](O)[C@H](O[C@H]3[C@@H](CC=O)C[C@@H](C)[C@@H](O)CN(C)CCC(/C=C/Cc4ccnc5ccccc45)NC(=O)C[C@@H](OC(=O)CC)[C@@H]3OC)O[C@@H]2C)C[C@@]1(C)O (stereo in doubt),64 µg/mL,2 µg/mL,2 µg/mL,2 µg/mL,16 µg/mL,8 µg/mL,1 µg/mL,0.25 µg/mL,32 µg/mL,0.25 µg/mL,0.13 µg/mL,0.25 µg/mL,2 µg/mL,,4 µg/mL,0.5 µg/mL,4 µg/mL,64 µg/mL,4 µg/mL,0.25 µg/mL,MIC (Haemophilus influenzae [14]): 1 µg/mL
CCOC(=O)[C@H]1[C@H](C)O[C@@H](O[C@H]2[C@H](N(C)C)[C@@H](O)[C@H](O[C@H]3[C@@H](CC=O)C[C@@H](C)[C@@H](O)CN(C)CC(/C=C\Cc4ccnc5ccccc45)CCOC(=O)C[C@@H](OC(=O)CC)[C@@H]3OC)O[C@@H]2C)C[C@@]1(C)O (stereo in doubt; form 1),8 µg/mL,0.5 µg/mL,0.25 µg/mL,0.25 µg/mL,16 µg/mL,16 µg/mL,0.25 µg/mL,0.06 µg/mL,,0.06 µg/mL,0.03 µg/mL,0.06 µg/mL,0.5 µg/mL,,2 µg/mL,0.13 µg/mL,2 µg/mL,8 µg/mL,1 µg/mL,0.06 µg/mL,MIC (Streptococcus pneumoniae [21]): > 128 µg/mL; MIC (Streptococcus pyogenes [22]): > 128 µg/mL; MIC (Streptococcus pneumoniae [23]): > 128 µg/mL; MIC (Haemophilus influenzae [9]; [26]): 64 µg/mL; MIC (Staphylococcus aureus [24]): > 128 µg/mL; MIC (Streptococcus pneumoniae [25]): > 128 µg/mL
CCOC(=O)[C@H]1[C@H](C)O[C@@H](O[C@H]2[C@H](N(C)C)[C@@H](O)[C@H](O[C@H]3[C@@H](CC=O)C[C@@H](C)[C@@H](O)CN(C)CC(/C=C\Cc4ccnc5ccccc45)CCOC(=O)C[C@@H](OC(=O)CC)[C@@H]3OC)O[C@@H]2C)C[C@@]1(C)O (stereo in doubt; form 2),>128 µg/mL,4 µg/mL,2 µg/mL,2 µg/mL,128 µg/mL,128 µg/mL,2 µg/mL,0.5 µg/mL,>128 µg/mL,1 µg/mL,0.5 µg/mL,1 µg/mL,4 µg/mL,32 µg/mL,16 µg/mL,1 µg/mL,16 µg/mL,>128 µg/mL,4 µg/mL,1 µg/mL,

# Reference: ChEMBL document CHEMBL1151705, “Novel azalides derived from 16-membered macrolides. Part II: Isolation of the linear 9-formylcarboxylic acid and its sequential macrocyclization with an amino alcohol or an azidoamine” (2008)
